Experimental data from ChEMBL document CHEMBL2331225, “Structure-based design, synthesis and evaluation of novel anthra[1,2-d]imidazole-6,11-dione derivatives as telomerase inhibitors and potential for cancer polypharmacology” (Eur J Med Chem, 2013).
pIC50: −log10 of the molar value. Calls of active or inactive are those of the source. No cut-off for these calls is given here.

How the values were obtained:
[1] = target: T1, Telomerase reverse transcriptase (Homo sapiens, UniProt O14746); experiment: Inhibition of TERT transcriptional activity in human H1299 cells assessed SEAP activity at 10 uM incubated for 24 hrs by SEAP assay; format: cell-based; design: scale not given: the % may be the effect or the level left
T1 sequence (O14746 whole entry): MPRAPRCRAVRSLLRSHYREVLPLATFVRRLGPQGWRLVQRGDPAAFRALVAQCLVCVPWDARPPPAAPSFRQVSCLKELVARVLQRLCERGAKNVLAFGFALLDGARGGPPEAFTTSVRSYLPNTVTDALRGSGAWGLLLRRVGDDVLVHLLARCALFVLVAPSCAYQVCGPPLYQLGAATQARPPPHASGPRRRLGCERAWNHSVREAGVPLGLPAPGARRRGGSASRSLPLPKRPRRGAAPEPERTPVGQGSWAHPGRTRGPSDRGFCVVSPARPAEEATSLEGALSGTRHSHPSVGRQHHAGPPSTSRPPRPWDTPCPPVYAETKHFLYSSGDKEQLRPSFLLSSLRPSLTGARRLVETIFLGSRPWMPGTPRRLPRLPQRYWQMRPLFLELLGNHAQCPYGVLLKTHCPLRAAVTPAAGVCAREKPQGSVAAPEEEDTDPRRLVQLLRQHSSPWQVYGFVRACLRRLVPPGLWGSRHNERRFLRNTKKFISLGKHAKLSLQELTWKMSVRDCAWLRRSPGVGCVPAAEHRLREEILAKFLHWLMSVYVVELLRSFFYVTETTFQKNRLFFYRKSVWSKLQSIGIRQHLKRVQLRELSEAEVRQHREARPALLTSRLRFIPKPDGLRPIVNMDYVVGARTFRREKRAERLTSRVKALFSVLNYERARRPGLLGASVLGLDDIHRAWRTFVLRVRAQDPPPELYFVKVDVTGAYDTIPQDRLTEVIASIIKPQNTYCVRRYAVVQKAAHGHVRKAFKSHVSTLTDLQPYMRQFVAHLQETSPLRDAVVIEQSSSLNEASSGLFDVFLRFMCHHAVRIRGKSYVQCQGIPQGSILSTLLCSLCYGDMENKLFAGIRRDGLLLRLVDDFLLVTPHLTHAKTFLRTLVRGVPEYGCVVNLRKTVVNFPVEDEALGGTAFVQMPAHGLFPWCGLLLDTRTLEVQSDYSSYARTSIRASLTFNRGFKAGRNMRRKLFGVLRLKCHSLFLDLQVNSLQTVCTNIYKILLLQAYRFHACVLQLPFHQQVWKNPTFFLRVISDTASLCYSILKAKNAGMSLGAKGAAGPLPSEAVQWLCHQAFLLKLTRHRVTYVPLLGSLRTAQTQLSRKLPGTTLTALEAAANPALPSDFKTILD
How it was run: (§1)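 H1299 stable clones carry the hTERT promoter (−3338 to +1 bp) upstream of SEAP, introduced by electroporation and selected with G418. About 2 × 10³ cells per well were grown 24 h at 37 °C, given fresh medium, then drug for 24 h. Collected media were heated at 65 °C for 10 min, mixed with equal SEAP buffer (2 M diethanolamine, 1 mM MgCl₂, 20 mM L-homoarginine) and p-nitrophenyl phosphate at 12 mM final.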

[2] = target: T1, Telomerase reverse transcriptase; experiment: Inhibition of TERT activity in human H1299 cells homogenates incubated for 5 mins at 100 uM by TRAP assay; format: cell-free
How it was run: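 Telomerase-active extracts were prepared from H1299 cells, and lysate protein was measured against BSA standards. Compounds were tested in the TRAP assay, with RNase A-treated extracts as negative controls.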

PC-3 = experiment: Growth inhibition of human PC3 cells after 48 hrs by SRB assay; format: functional, cell-based; settings: PC-3, 48 h
How it was run: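 PC-3 cells were seeded in medium with 5% FBS; after 24 h a plate was fixed with 10% TCA as T₀. Vehicle (0.1% DMSO) or compound was given for 48 h, then cells were TCA-fixed, stained with 0.4% SRB in 1% acetic acid, solubilized in 10 mM Trizma base and read at 515 nm. IC₅₀ is the concentration halving the protein increase seen in controls.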

[3] = target: T1, Telomerase reverse transcriptase; experiment: Inhibition of TERT transcriptional activity in human H1299 cells assessed SEAP activity at 1 uM incubated for 24 hrs by SEAP assay; format: cell-based; design: scale not given: the % may be the effect or the level left; how it was run: as §1
[4] = Cytotoxicity against human H1299 cells assessed as cell viability at 100 uM after 48 hrs by MTT assay; format: functional; settings: NCI-H1299, 48 h, read-out: Activity
How it was run: (§2)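 H1299 cells at about 2 × 10³ per well were grown 24 h at 37 °C in 5% CO₂. Compounds were dissolved in DMSO just before use and diluted into complete medium. After 48 h exposure, MTT was added for 4 h at 37 °C, then lysis buffer (20% SDS, 50% DMF) for 16 h at 37 °C. Absorbance was read at 550 nm.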

[5] = target: T1, Telomerase reverse transcriptase; experiment: Inhibition of TERT transcriptional activity in human H1299 cells assessed SEAP activity at 100 uM incubated for 24 hrs by SEAP assay; format: cell-based; design: scale not given: the % may be the effect or the level left; how it was run: as §1
[6] = Cytotoxicity against human H1299 cells assessed as cell viability at 1 uM after 48 hrs by MTT assay; format: functional; settings: NCI-H1299, 48 h, read-out: Activity; how it was run: as §2
[7] = Cytotoxicity against human H1299 cells assessed as cell viability at 10 uM after 48 hrs by MTT assay; format: functional; settings: NCI-H1299, 48 h, read-out: Activity; how it was run: as §2

| SMILES | Activity [1] | TERT inhibition (active/not active) [2] | pIC50 (PC-3) | Activity [3] | viability at 100 µM [4] | Activity [5] | viability at 1 µM [6] | viability at 10 µM [7] |
| --- | --- | --- | --- | --- | --- | --- | --- | --- |
| O=C1c2ccccc2C(=O)c2c1ccc1nc(CN3CCN(Cc4ccccc4)CC3)[nH]c21 | 11% | inactive | < 4.52 | 98% | 13% | 0% | 93% | 51% |
| O=C1c2ccccc2C(=O)c2c1ccc1nc(CCCl)[nH]c21 | 83% | inactive | 5.28 | 95% | 40% | 8% | 91% | 86% |
| O=C1c2ccccc2C(=O)c2c1ccc1nc(CNCc3cccc(C(F)(F)F)c3)[nH]c21 | 89% | inactive | < 4.52 | 87% | 32% | 4% | 114% | 110% |
| O=C1c2ccccc2C(=O)c2c1ccc1nc(CN3CCC4(CC3)OCCO4)[nH]c21 | 96% | inactive | 4.67 | 97% | 15% | 14% | 103% | 79% |
| CC(C)N(C)Cc1nc2ccc3c(c2[nH]1)C(=O)c1ccccc1C3=O | 1% | inactive | 5.17 | 77% | 0% | 0% | 96% | 23% |
| N#Cc1ccccc1N1CCN(Cc2nc3ccc4c(c3[nH]2)C(=O)c2ccccc2C4=O)CC1 | 57% | inactive | 4.54 | 106% | 22% | 6% | 78% | 62% |
| O=C1c2ccccc2C(=O)c2c1ccc1nc(CNCc3ccc4c(c3)OCO4)[nH]c21 | 75% | inactive | 4.65 | 75% | 14% | 1% | 109% | 103% |
| CN(Cc1nc2ccc3c(c2[nH]1)C(=O)c1ccccc1C3=O)CC1OCCO1 | 69% | inactive | 4.68 | 90% | 28% | 7% | 104% | 90% |
| O=C1c2ccccc2C(=O)c2c1ccc1nc(CN3CCN(c4ncccn4)CC3)[nH]c21 | 92% | inactive | 4.55 | 111% | 28% | 19% | 85% | 74% |
| O=C(CCCl)Nc1ccc2c(c1NC(=O)CCCl)C(=O)c1ccccc1C2=O | 13% | inactive | < 4.52 | 87% | 6% | 0% | 94% | 34% |
| CC1CCN(Cc2nc3ccc4c(c3[nH]2)C(=O)c2ccccc2C4=O)CC1 | 97% | inactive | < 4.52 | 102% | 32% | 26% | 114% | 110% |
| CN(Cc1nc2ccc3c(c2[nH]1)C(=O)c1ccccc1C3=O)Cc1c2ccccc2cc2ccccc12 | 77% | inactive | < 4.52 | 102% | 42% | 12% | 98% | 84% |
| O=C1c2ccccc2C(=O)c2c1ccc1nc(CNCc3ccccc3C(F)(F)F)[nH]c21 | 81% | inactive | < 4.52 | 87% | 6% | 0% | 99% | 96% |
| CN(C)Cc1nc2ccc3c(c2[nH]1)C(=O)c1ccccc1C3=O | 45% | inactive | 5.06 | 84% | 0% | 0% | 99% | 64% |
